Results published in ChEMBL document CHEMBL1156597, “Structure-activity relationship of kahalalide F synthetic analogues” (J Med Chem, 2008).

Experiments:
[1] = tested on: HT-29; experiment: Cytotoxicity against human HT29 cells after 48 hrs by SRB assay; type: functional, cell-based; details: Homo sapiens, HT-29, 48 h; for CC50: read-out: LC50 (the source's name)
Summary of the method: (§1)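 Cells grown in RPMI 1640 with 10% FBS and penicillin/streptomycin at 37 °C and 5% CO₂, trypsinized, then seeded at 5 × 10³/well. After 18 h drug-free attachment, samples in DMSO/EtOH/PBS (0.5:0.5:99) were added for 48 h continuous exposure. Cells were fixed with cold TCA (1 h, 4 °C) and stained with SRB (10 min). Tris-solubilized stain read at 490 nm. Triplicate wells, mean ± SD; GI₅₀ derived.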

[2] = tested on: SK-BR-3; experiment: Cytotoxicity against human SKBR3 cells after 48 hrs by SRB assay; type: functional; details: SK-BR-3, 48 h; for GI50: read-out: GI50; for CC50: read-out: LC50 (the source's name); summary of the method: as §1
[3] = tested on: LoVo; experiment: Cytotoxicity against human doxorubicin resistant LoVo cells after 48 hrs by SRB assay; type: functional; details: for CC50: read-out: LC50 (the source's name); summary of the method: as §1
[4] = tested on: PANC-1; experiment: Cytotoxicity against human PANC1 cells after 48 hrs by SRB assay; type: functional; details: PANC-1, 48 h; for CC50: read-out: LC50 (the source's name); summary of the method: as §1
[5] = Cytotoxicity against human HeLa-APL cells after 48 hrs by SRB assay; type: functional; summary of the method: as §1
[6] = tested on: LNCaP; experiment: Cytotoxicity against human LNcaP cells after 48 hrs by SRB assay; type: functional; details: for CC50: read-out: LC50 (the source's name); summary of the method: as §1
[7] = Cytotoxicity against human IGROV cells after 48 hrs by SRB assay; type: functional; details: for CC50: read-out: LC50 (the source's name); summary of the method: as §1
[8] = tested on: K562; experiment: Cytotoxicity against human K562 cells after 48 hrs by SRB assay; type: functional; details: K562, 48 h; for CC50: read-out: LC50 (the source's name); summary of the method: as §1
[9] = tested on: SK-MEL-28; experiment: Cytotoxicity against human SK-MEL-28 cells after 48 hrs by SRB assay; type: functional, cell-based; details: Homo sapiens, SK-MEL-28, 48 h; for CC50: read-out: LC50 (the source's name); summary of the method: as §1
[10] = Cytotoxicity against human IGROV-ET cells after 48 hrs by SRB assay; type: functional; details: for CC50: read-out: LC50 (the source's name); summary of the method: as §1
[11] = tested on: HeLa; experiment: Cytotoxicity against human HeLa cells after 48 hrs by SRB assay; type: functional; details: for CC50: read-out: LC50 (the source's name); summary of the method: as §1
[12] = tested on: DU-145; experiment: Cytotoxicity against human DU145 cells after 48 hrs by SRB assay; type: functional, cell-based; details: Homo sapiens, DU-145, 48 h; for CC50: read-out: LC50 (the source's name); summary of the method: as §1
[13] = tested on: LoVo; experiment: Cytotoxicity against human LoVo cells after 48 hrs by SRB assay; type: functional; details: for CC50: read-out: LC50 (the source's name)
[14] = tested on: A549; experiment: Cytotoxicity against human A549 cells after 48 hrs by SRB assay; type: functional, cell-based; details: Homo sapiens, A549, 48 h; for GI50: read-out: GI50; summary of the method: as §1

Compound | CC50 [1] | TGI [2] | GI50 [2] | CC50 [2] | GI50 [3] | TGI [3] | CC50 [3] | CC50 [4] | GI50 [5] | LC50 (concentration giving 50% net cell kill) [5] | TGI [5] | GI50 [6] | TGI [6] | CC50 [6] | GI50 [7] | GI50 ([7]; read-out: GI50) | CC50 [7] | CC50 [8] | GI50 ([9]; read-out: GI50) | CC50 [9] | also measured
C/C=C1\NC(=O)[C@H](Cc2ccccc2)NC(=O)[C@@H](C(C)C)NC(=O)[C@@H]([C@H](C)CC)NC(=O)[C@H](NC(=O)[C@H](NC(=O)[C@H](CCCN)NC(=O)[C@H]2CCCN2C(=O)[C@H](NC(=O)[C@@H](NC(=O)[C@@H](NC(=O)[C@H](NC(=O)CC[C@H](C)CC)C(C)C)[C@@H](C)O)C(C)C)C(C)C)[C@H](C)CC)[C@H](C)OC(=O)[C@H](C(C)C)NC1=O | 668 nM | 425 nM | 469 nM | 383 nM | 690 nM | 1040 nM | 1660 nM | 1640 nM | 1420 nM | 1240 nM | 1420 nM | 1470 nM | 1290 nM | 1130 nM | 776 nM | 1520 nM | 551 nM | 1930 nM | 1370 nM | 1160 nM | GI50 [8]: 2180 nM; TGI [8]: 1930 nM; TGI [9]: 1270 nM; GI50 [10]: 920 nM; GI50 ([10]; read-out: GI50): 1900 nM; CC50 [10]: 614 nM; CC50 [11]: 971 nM; TGI [12]: 1270 nM; GI50 ([12]; read-out: GI50): 1440 nM; CC50 [12]: 1130 nM; GI50 [13]: 690 nM; TGI [13]: 1180 nM; CC50 [13]: 1890 nM; LC50 [14]: 1360 nM; TGI [14]: 1420 nM; GI50 [14]: 1480 nM
C=C1NC(=O)[C@H](Cc2ccccc2)NC(=O)[C@@H](C(C)C)NC(=O)[C@@H]([C@H](C)CC)NC(=O)[C@H](NC(=O)[C@H](NC(=O)[C@H](CCCN)NC(=O)[C@H]2CCCN2C(=O)[C@H](NC(=O)[C@@H](NC(=O)[C@@H](NC(=O)[C@H](NC(=O)CCCC(C)C)C(C)C)[C@@H](C)O)C(C)C)C(C)C)[C@H](C)CC)[C@H](C)OC(=O)[C@H](C(C)C)NC1=O | 612 nM | 412 nM | 458 nM | 360 nM | 393 nM | 3720 nM | 235 nM | 1790 nM | 893 nM | 791 nM | 842 nM | 1440 nM | 1860 nM | 1410 nM | 442 nM | 630 nM | 334 nM | 1950 nM | 1100 nM | 1160 nM | GI50 [1]: 638 nM; TGI [1]: 804 nM; GI50 [8]: 2470 nM; TGI [8]: 3010 nM; TGI [9]: 1130 nM; GI50 [10]: 366 nM; GI50 ([10]; read-out: GI50): 349 nM; CC50 [10]: 392 nM; CC50 [11]: 646 nM; GI50 [12]: 901 nM; GI50 ([12]; read-out: GI50): 1110 nM; CC50 [12]: 730 nM; GI50 [13]: 309 nM; TGI [13]: 318 nM; CC50 [13]: 295 nM; LC50 [14]: 1070 nM; TGI [14]: 1140 nM; GI50 [14]: 1200 nM
C/C=C1\NC(=O)[C@H](Cc2ccccc2)NC(=O)[C@@H](C(C)C)NC(=O)[C@@H]([C@H](C)CC)NC(=O)[C@H](NC(=O)[C@H](NC(=O)[C@H](CCCNC(=O)CCCC[C@@H]2SC[C@@H]3NC(=O)N[C@@H]32)NC(=O)[C@H]2CCCN2C(=O)[C@H](NC(=O)[C@@H](NC(=O)[C@@H](NC(=O)[C@H](NC(=O)CCCC(C)C)C(C)C)[C@@H](C)O)C(C)C)C(C)C)[C@H](C)CC)[C@H](C)OC(=O)[C@H](C(C)C)NC1=O | 164 nM | 267 nM | 322 nM | 90.5 nM | 328 nM | 354 nM | 2180 nM | 2010 nM | 985 nM | 996 nM | 989 nM | 816 nM | 810 nM | 805 nM | 351 nM | 369 nM | 342 nM | 1680 nM | 959 nM | 974 nM | GI50 [1]: 362 nM; TGI [1]: 316 nM; GI50 [4]: 1990 nM; TGI [4]: 2360 nM; GI50 [9]: 974 nM; GI50 [10]: 488 nM; GI50 ([10]; read-out: GI50): 618 nM; CC50 [10]: 385 nM; GI50 [11]: 382 nM; TGI [11]: 580 nM; CC50 [11]: 716 nM; GI50 [12]: 836 nM; GI50 ([12]; read-out: GI50): 854 nM; CC50 [12]: 814 nM; GI50 [13]: 317 nM; TGI [13]: 303 nM; CC50 [13]: 288 nM; LC50 [14]: 128 nM
C/C=C1\NC(=O)[C@H](Cc2ccccc2)NC(=O)[C@@H](C(C)C)NC(=O)[C@@H]([C@H](C)CC)NC(=O)[C@H](NC(=O)[C@H](NC(=O)[C@H](CCCN)NC(=O)[C@H]2CCCN2C(=O)[C@H](NC(=O)[C@@H](NC(=O)[C@@H](NC(=O)[C@H](NC(=O)C2CCC(C)CC2)C(C)C)[C@@H](C)O)C(C)C)C(C)C)[C@H](C)CC)[C@H](C)OC(=O)[C@H](C(C)C)NC1=O (some centres not stated) | 642 nM | 298 nM | 350 nM | 1030 nM | 340 nM | 329 nM | 319 nM | 2300 nM | 633 nM | 977 nM | 810 nM | 1070 nM | 1170 nM | 1260 nM | 477 nM | 526 nM | 441 nM | 1810 nM | 1010 nM | 1100 nM | GI50 [1]: 551 nM; TGI [1]: 554 nM; GI50 [4]: 2660 nM; TGI [4]: 4530 nM; TGI [9]: 1060 nM; GI50 [10]: 503 nM; GI50 ([10]; read-out: GI50): 598 nM; CC50 [10]: 426 nM; GI50 [11]: 904 nM; TGI [11]: 897 nM; CC50 [11]: 892 nM; GI50 [12]: 788 nM; GI50 ([12]; read-out: GI50): 690 nM; CC50 [12]: 839 nM; GI50 [13]: 244 nM; TGI [13]: 280 nM; CC50 [13]: 3200 nM; LC50 [14]: 1340 nM; TGI [14]: 1180 nM; GI50 [14]: 1040 nM
